# From PubChem
# AI-2 QS modul = Vibrio harveyi AI-2 quorum sensing modulators, primary screen, JMH597 strain, luminescence/OD600 ratio; AID 2094, 2009; Vibrio harveyi JMH597 AI-2 luminescence/OD600 ratio, 9 h; active compounds read low; strain lacks LuxN and CqsS sensors; 0 = neutral-control median; activity change, % at 7.5 µM; 300,000 compounds, 0.4% hits; in the data active = activity change below about -75%, passing the limit was not always enough; inconclusive = no clear call, values can overlap the other calls;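 note: luminescence divided by OD600 gain over 9 h not by final OD600 alone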
# KCC2 mod = KCC2 cotransporter modulators, thallium flux, primary screen, cell-based, HEK293 KCC2, FluoZin-2 fluorescence, MLSMR; Solute carrier family 12 member 5 (Homo sapiens), Q9H2X9; KCC2 cells, thallium flux FluoZin-2 fluorescence; B-score of Tl+ flux slope (higher = more flux/activation; lower = inhibition) at 10 µM; 190,000 compounds, 2.2% hits; AID 1456, 2008;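 active = thallium flux slope and its plate-corrected score both differing from the plate sample mean at a set confidence after two filtering rounds, in either direction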;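 note: slope of fluorescence scaled to starting intensity during 10 to 20 s after thallium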
# KCNQ1 inh = inhibitors of human KCNQ1 channel, primary screen, cell-based, thallium flux, high-throughput; Potassium voltage-gated channel subfamily KQT member 1 (Homo sapiens), P51787; CHO-K1 KCNQ1, FluxOR thallium flux fluorescence; active compounds read high; B-score at 10 µM; 310,000 compounds, 1.3% hits; AID 2642, 2010;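 active = compounds whose thallium flux B-score, printed positive for inhibition, exceeds three library SD while starting fluorescence stays within three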;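 note: channel opened by potassium depolarization with thallium stimulus after 20 min compound exposure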
# Target sequence (P51787 whole entry, looked up): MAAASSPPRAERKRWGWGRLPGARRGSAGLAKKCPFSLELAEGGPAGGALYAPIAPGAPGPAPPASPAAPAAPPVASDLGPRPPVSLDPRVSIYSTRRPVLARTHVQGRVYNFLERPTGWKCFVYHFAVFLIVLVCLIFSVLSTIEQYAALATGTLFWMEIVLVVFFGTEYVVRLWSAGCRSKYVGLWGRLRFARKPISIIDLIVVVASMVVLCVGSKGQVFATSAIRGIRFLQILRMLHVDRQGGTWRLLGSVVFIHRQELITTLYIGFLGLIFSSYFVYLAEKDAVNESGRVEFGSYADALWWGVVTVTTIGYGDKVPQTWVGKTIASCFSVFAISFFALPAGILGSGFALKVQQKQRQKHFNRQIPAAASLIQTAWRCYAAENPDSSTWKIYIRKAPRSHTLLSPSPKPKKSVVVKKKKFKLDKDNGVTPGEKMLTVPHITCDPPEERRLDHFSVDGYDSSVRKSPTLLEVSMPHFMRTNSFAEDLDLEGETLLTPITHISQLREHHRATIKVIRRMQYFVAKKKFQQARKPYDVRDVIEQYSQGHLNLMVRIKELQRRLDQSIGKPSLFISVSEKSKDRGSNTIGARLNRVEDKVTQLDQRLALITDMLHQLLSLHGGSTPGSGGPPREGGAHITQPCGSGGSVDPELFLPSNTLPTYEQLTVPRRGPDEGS
# Mot1-301 SUMO = yeast Mot1-301 growth rescue at high temperature, primary screen, SUMOylation pathway inhibitor project, S. cerevisiae, ATP luminescence, 38.5C | S. cerevisiae Mot1-301 growth rescue; percent above DMSO median, 100 means doubled | growth rescue, % at 18.8 µM | 320,000 compounds, 1% hits | AID 2716, 2010;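 active = every valid replicate shows activation above 250% relative to neutral control wells; inactive = the rest, any valid replicate at or below 250%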;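 note: OY570 slx delta 5 strain wells were the positive control but not used for scaling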
# hERG protect = hERG rescue from dofetilide block, primary screen, cell-based, CHO-hERG, FluxOR thallium flux, dofetilide IC70 | Voltage-gated inwardly rectifying potassium channel KCNH2 (Homo sapiens), Q12809 | activation (rescue from dofetilide block), less the hit threshold, % at 10 µM | 310,000 compounds, 0.51% hits | dofetilide IC70 present | AID 1511, 2009;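 active = activation above the mean of controls blocked by dofetilide plus 5 SD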;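 note: thallium influx through hERG after potassium depolarization seen as dye fluorescence rise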
# KCNQ1 pot = potentiators or activators of KCNQ1 channel, primary screen, cell-based, thallium flux, high-throughput | Potassium voltage-gated channel subfamily KQT member 1 (Homo sapiens), P51787 | B-score at 10 µM | CHO-K1 KCNQ1, thallium flux FluxOR fluorescence; active compounds read high | 310,000 compounds, 0.35% hits;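 active = fluorescence ratio B-score, a plate-corrected score, at least three library SD, with initial intensity B-score within 5 SD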
#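 Schedule – 37 °C overnight plating, 90-min dark dye load, 20-min compound pretreatment · System – stable KCNQ1 CHO-K1 line · Probe or stimulus – thallium- and potassium-containing depolarizing buffer · Measured by – kinetic FluxOR fluorescence, 10 s baseline plus 110 s post-stimulus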
# KCC2 secondary = KCC2 modulators in sodium-free buffer, confirmation, cell-based, HEK293 KCC2, thallium flux, secondary assay; normalised thallium flux (F/F0 slope) at 10 µM; FluoZin2 fluorescence; active compounds read high; shares compounds with KCC2 mod; 3,700 compounds, 15% hits;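 active = thallium flux slope above the same plate's solvent-only control mean plus 3 SD; inconclusive = the two replicate wells disagree; inactive = no significant difference from solvent-only control wells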
# KCC2 bumet counter = thallium flux persisting under bumetanide in KCC2 cells, confirmation, counter-screen for KCC2 modulator project, cell-based, HEK293 KCC2, FluoZin2, secondary assay 3; HEK293-KCC2 + bumetanide/ouabain; active compounds read high; shares compounds with KCC2 mod; 3,700 compounds, 49% hits; AID 1714, 2009; normalized thallium flux at 10 µM;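 active = thallium entry rate above the same plate's blocked-transporter control wells by more than 3 SD; inconclusive = the two repeat wells disagree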;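 note: raw slope of fluorescence over initial fluorescence between 10 and 20 s after thallium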
# KCC2 sec2 = KCC2 modulators without ouabain present, confirmation, cell-based, HEK293 KCC2, thallium flux, FluoZin2, secondary assay 2 | shares compounds with KCC2 mod | thallium flux FluoZin2 fluorescence; actives lie on both sides; F/F0 rise rate, 10–20 s post-thallium | normalized thallium flux at 10 µM | 3,700 compounds, 23% hits;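 active = thallium flux slope more than 3 SD above or below the plate's solvent-only control mean, mostly below; inconclusive = the two repeat wells disagreed; inactive = no significant shift from solvent-only controls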;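 note: raw slope with 0.1% DMSO as baseline and bumetanide as block control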
# HEK counter1 = thallium flux modulation in parental HEK cells, confirmation, counter-screen for KCC2 modulator project, cell-based, counterscreen 1; shares compounds with KCC2 mod; HEK293 parental cells, thallium flux FluoZin2, ouabain; baseline-ratio fluorescence slope, 10–20 s after thallium; thallium flux rate (normalised fluorescence) at 10 µM; 3,700 compounds, 46% hits;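 active = thallium flux rate significantly above the same plate's solvent-only control wells, beyond their mean plus 3 SD; inconclusive = the two replicate wells gave conflicting results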
# KCC2 ouabain = KCC2 inhibitors and activators, ouabain retest, confirmation, HEK-KCC2 cells; shares compounds with KCC2 mod; HEK293-KCC2, thallium flux FluoZin2 fluorescence; bidirectional: low = inhibitor, high = activator; raw Tl+ flux slope (below DMSO = inhibition, above = activation) at 10 µM; 3,700 compounds, 48% hits;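 active = thallium flux slope beyond 3 SD from same-plate DMSO control mean in most replicates, usually higher, sometimes lower; inconclusive = repeat tests gave conflicting results; inactive = no significant difference from controls in most replicates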;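 note: slope of initial-normalized fluorescence between seconds 10 and 20 after thallium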
# HEK293 Tl flux2 = native HEK Tl+ uptake effects, second counter-screen – HEK cells, counterscreen 2, counter-screen for KCC2 modulator project, confirmation; shares compounds with KCC2 mod; 3,700 compounds, 33% hits; thallium flux slope at 10 µM; AID 1718, 2009; HEK293 parental, thallium flux FluoZin-2 fluorescence slope;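 active = thallium flux slope above the same plate's solvent-control mean plus 3 SD in both duplicate wells; inconclusive = duplicate wells that disagreed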;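 note: run without ouabain in cells lacking the KCC2 cotransporter; slope of fluorescence scaled to its starting value between 10 and 20 s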
# * marks the source's active call; other numbers are inactive results; i = inactive; ? = inconclusive; / = not tested or not shown. A selection: hits, their analogues and other compounds. The true share with any hit is near 4.2%.
SMILES,AI-2 QS modul,KCC2 mod,KCNQ1 inh,Mot1-301 SUMO,hERG protect,KCNQ1 pot,KCC2 secondary,KCC2 bumet counter,KCC2 sec2,HEK counter1,KCC2 ouabain,HEK293 Tl flux2
CCC1=NN2C(=N)/C(=C\c3cccn3-c3ccc(C)cc3C)C(=O)N=C2S1,33,8.6*,i,/,-4,i,0.011,0.055*,0.035,0.02*,0.04*,?
COc1ccc(C(=O)N2CCc3[nH]nc(-c4ccccc4)c3C2)cc1,0,/,i,20,-12,i,/,/,/,/,/,/
Cc1occc1C(=O)N/N=C/c1ccc(Br)s1,19,78*,i,6,-3,i,?,0.03*,0.032,0.036*,0.052*,0.022*
Cc1cccc(N(CC(=O)N2CCCCCC2)S(C)(=O)=O)c1C,2,/,i,73,-7,i,/,/,/,/,/,/
CS(=O)(=O)N1N=C(c2cccs2)CC1c1ccccc1 (configuration not stated),1,-0.067,i,9,-13,i,/,/,/,/,/,/
COc1ccc(-c2cc(-c3ccco3)[nH]c(=O)c2C#N)cc1OC,18,-1.7,i,-3,-9,i,/,/,/,/,/,/
C/C(=N\NC(=S)NCc1ccccc1)c1ccc(C)o1,19,5.4*,i,0,-9,i,0.0061,0.015*,0.029,0.012*,?,0.011
Cc1ccc(CN(C)C(=O)c2cc(COc3ccc(F)cc3Cl)on2)o1,-3,/,i,-4,1,i,0.007,0.0053,0.026*,0.0072,?,0.01
O=C(NC(=S)Nc1ccc(CN2CCCCC2)cc1)c1ccco1,7,4*,i,14,-6,i,0.0094,0.035*,0.034,0.015*,0.042*,?
CCOC(=O)N1CCC(N2C(=O)c3ccccc3C2Nc2c(C)cccc2C)CC1 (configuration not stated),36,/,i,6,-24,i,/,/,/,/,/,/
Cc1ccc(C(C)C)c(OCC(=O)NNC(=O)Cn2[nH]c(=O)c3ccccc3c2=O)c1,/,/,/,4,/,/,/,/,/,/,/,/
O=C(NCc1ccccc1F)c1ccc2c(c1)OCO2,-2,-0.84,i,-3,-10,i,/,/,/,/,/,/
CCOC(=O)C[C@H]1c2ccccc2S(=O)(=O)N1Cc1ccc(Cl)cc1,18,/,i,16,-5,i,/,/,/,/,/,/
Cc1c(-n2cc(C(=O)c3cc(Cl)ccc3O)cc(C#N)c2=O)c(=O)n(-c2ccccc2)n1C,25,-0.005,i,-5,-13,i,/,/,/,/,/,/
N#Cc1ccccc1Sc1ccccc1C(=O)OCc1nnc(-c2ccccc2)o1,7,-3.8*,i,-3,-8,i,?,0.0059,0.031,0.01*,?,0.011
COc1cccc(CN2CC(C(=O)NCCc3ccc(C)o3)CCC2=O)c1 (configuration not stated),6,/,i,8,-8,i,/,/,/,/,/,/
CCn1c(SCC(N)=O)nnc1-c1ccc(S(=O)(=O)N2CCN(C)CC2)cc1,11,3.7*,i,-8,-12,i,0.0094,0.0073,0.035,?,0.023,?
Cc1ccsc1/C=N/n1c(-c2ccccc2)n[nH]c1=S,15,9.8*,i,1,-4,i,0.014*,0.039*,0.036,0.015*,?,0.013*
COc1ccc(-c2csc(NC(=O)c3cccs3)c2C(=O)O)cc1OC,21,-3.7*,i,-14,3,i,0.0076,0.0065,0.036,0.0036,0.016*,0.012
CN(CC(=O)Nc1cccc(F)c1)CC(=O)Nc1cccc(S(=O)(=O)N2CCCCCC2)c1,-1,-2.8,i,5,-14,i,/,/,/,/,/,/
O=C(Cn1nnc(-c2ccccc2)n1)OCc1ccccc1,-11,-0.29,i,14,-3,i,/,/,/,/,/,/
Cc1cc(NC(=O)CS(=O)(=O)c2cn(Cc3ccccc3Cl)c3ccccc23)no1,44,-2.9*,i,16,-11,i,0.0063,0.004,?,0.006*,0.015*,?
COc1ccc(CN2CN=C(Nc3nc4ccccc4s3)NC2)cc1,18,-5.4*,i,9,-9,i,0.0057,0.0047,0.029,0.0074,0.019,0.011
CCOc1ccc(C(=O)Nc2ccc3[nH]ncc3c2)cc1,29,/,i,319,-6,i,/,/,/,/,/,/
COc1ccccc1C(=O)NC(=S)N1CCc2ccccc21,9,6.5*,i,192,-16,i,0.0097,0.019*,0.03,0.0085*,?,0.0094
O=C(Nc1ccc(C(=O)O)cc1)/C(=C\C=C\c1ccccc1)NC(=O)c1ccccc1Br,29,/,i,-4,-18,i,/,/,/,/,/,/
Cc1nc(NC(=O)c2cccnc2Cl)sc1C,6,/,i,-20,-9,i,/,/,/,/,/,/
